Test results reported in paper PMC3166626 (Nature immunology, 2010).
“Also recorded” adds a separate entry of the source.

Key:
I-A^g7 = test: Peptide binding to I-A^g7; design: species or system NOD mouse; conditions: inhibition of bio-pHEL (11 μM) binding to soluble I-A^g7, pH 5.6, overnight, 21°C, ELISA; average of two experiments (Fig. 6b,c)
Outline: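 Soluble I-A^g7 carrying covalently linked pHEL, thrombin-treated to cleave the peptide linker. Diluted in PBS, captured on OX6-coated wells, washed. Bound probe detected with alkaline phosphatase–Extravidin and […]. Controls: mimotope peptide (positive), I-E^k-binding moth cytochrome c peptide (negative). Reported as percent of uninhibited probe binding.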

T cell clone BDC-2.5 = test: IFN-γ response of T cell clone BDC-2.5; assay type: cell-based, NOD mouse; conditions: ChgA-derived peptides 5–500 μM; two experiments, single measurements (Fig. 6a,c)
Outline: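 Cultures held 2 × 10⁴ BDC-2.5 T cells and 2.5 × 10⁴ NOD peritoneal exudate cells as I-A^g7 APCs. Chromogranin A-derived peptides were added at 5–500 μM. Controls were beta cell tumor membrane preparation, a positive mimotope peptide and an irrelevant moth cytochrome c peptide. IFN-γ was measured by specific ELISA. Two experiments, single measurement per concentration. Stimulatory capacity was calculated relative to the reference peptide.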

BDC T cell clones [1] = test: In vitro activation of the BDC T cell clones; assay type: cell-based, NOD mouse
Outline: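 The three BDC clones (2 × 10⁴ responder cells each) were cultured with 2.5 × 10⁴ NOD peritoneal exudate cells as APCs. Soluble synthetic test peptides were titrated alongside a mimotope peptide and beta cell tumor membrane preparation as the control antigen. IFN-γ (ng/ml) was measured by specific ELISA. At least two separate experiments, single measurement at each peptide concentration.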

BDC T cell clones [2] = conditions: presented in the context of I-A^g7; cited from earlier work

| Substance | Binding to I-A^g7 (I-A^g7) | Stimulatory activity on BDC-2.5 (IFN-γ response) (T cell clone BDC-2.5) | further results |
| --- | --- | --- | --- |
| EE18: WE14 extended by 4 amino acids at the N-terminus (EDKRWSRMDQLAKELTAE) | no effect on I-A^g7 binding | eliminated the BDC-2.5 response | – |
| ED9: WD5 extended by the same 4 amino acids at the N-terminus (EDKRWSRMD) | did not bind to I-A^g7 | failed to stimulate BDC-2.5 | – |
| RLGLWVRME [pS3] | – | – | Potency in activating the BDC clones relative to WE14 (BDC T cell clones [1]; pS3 vs synthetic WE14): at least 1000 fold |
| WSRMD [WD5] | – | lacked any stimulatory activity | – |
| WA8: C-terminal truncation of WE14 (WSRMDQLA) | – | decreasing stimulatory activity | – |
| WSRMDQLAKELTAE [WE14] | bound to I-A^g7, although not nearly as well as the pS3 mimotope; also recorded: bound I-A^g7 | – | Activation of the BDC T cell clones (BDC T cell clones [1]; in vitro, presented by I-A^g7 APCs): activated the ChgA-specific T cell clones in vitro; also recorded: potently stimulated all three of the BDC clones; also recorded: the clones were activated; Potency relative to beta cell (tumor) antigen preparation (BDC T cell clones [1]; synthetic WE14 vs β-Mem): considerably less potent than the antigen preparation from the beta cell adenoma tumor |
| insulin: insulin, to which the BDC clones are not responsive | – | – | Response of BDC clones in vitro (BDC T cell clones [2]): not responsive |
| WL11: WE14 truncated by 3 C-terminal amino acids (WSRMDQLAKEL) | reduced binding to a level indistinguishable from the negative control peptide | decreasing stimulatory activity | – |
